For series [1] the following is noted: circulating steroid in humans; ref White and Porterfield, 2013; cited from earlier work.
The conditions of series [2]: metabolite in human plasma; ref Quinete et al., 2017; cited from earlier work.
In series [3] the target is T1, human estrogen sulfotransferase (SULT1E1) (Homo sapiens, UniProt P49888).
T1 sequence (P49888 1-294): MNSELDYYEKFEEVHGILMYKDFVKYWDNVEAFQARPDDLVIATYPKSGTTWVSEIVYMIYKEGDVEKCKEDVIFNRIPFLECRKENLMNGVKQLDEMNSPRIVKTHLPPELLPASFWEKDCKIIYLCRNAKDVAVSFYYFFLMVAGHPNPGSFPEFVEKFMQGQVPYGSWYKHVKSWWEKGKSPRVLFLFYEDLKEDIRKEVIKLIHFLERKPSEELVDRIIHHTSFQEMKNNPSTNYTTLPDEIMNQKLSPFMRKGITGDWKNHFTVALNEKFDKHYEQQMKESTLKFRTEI
Briefly: Inhibition of SULT1E1-catalyzed sulfation of [3H]estradiol. Type of series: biochemical. Conditions: 7.0 nM estradiol. A digest of the protocol: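 Purified recombinant human enzyme expressed in E. coli BL21(DE3). Test compound added in ethanol at 0.01–10,000 nM. Equilibrated 3 min at 37 °C, started with 3.0 ng enzyme, run 4 min. Stopped with Tris-HCl pH 8.7 plus chloroform. Aqueous [3H]estradiol-3-sulfate counted by scintillation. Triplicates. IC50 fitted from % of control rate.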

Results on five compounds are retold here after publication PMC6078096 (Environmental toxicology and pharmacology, 2018).

For orientation: half-life means the time in which the quantity being followed falls by half.

Structures can show the parent of a compound that is named as a salt.

`C[C@]12CC[C@H](O)CC1=CC[C@@H]1[C@@H]2CC[C@]2(C)C(=O)CC[C@@H]12` [DHEA, dehydroepiandrosterone]: the half-life in series [1] is 0.25 to 0.5 h. Consider `Oc1ccc(-c2ccc(Cl)cc2Cl)cc1Cl` [4’-OH-PCB 25, 2,3’,4-trichloro-4’-hydroxybiphenyl], for which the “estimated half-life in human plasma” value in series [2] is on record as 6.5 years. With `Oc1ccc(-c2ccc(Cl)cc2)cc1` [4’-OH-PCB 3, 4-chloro-4’-hydroxybiphenyl], the “fold higher IC50 value for SULT1E1 than 4-OH-PCB 11 and 4’-OH PCB 25” value in series [3] is on record as around 200 fold. For `O=S(=O)(O)Oc1ccc(-c2ccc(Cl)cc2Cl)cc1Cl` [4’-PCB 25 Sulfate, 2,3’,4-trichloro-4’-biphenylsulfate], in series [3], the “IC50 value for SULT1E1, fold greater than the estradiol concentration” value is recorded as “over 50 fold”. For `C[C@]12CC[C@H](OS(=O)(=O)O)CC1=CC[C@@H]1[C@@H]2CC[C@]2(C)C(=O)CC[C@@H]12` [DHEA-sulfate, dehydroepiandrosterone sulfate], the half-life in series [1] is 7 to 10 h.
